Many of the other results were omitted from the sample, so hits are more common in it than they were.
Insulin prom act: activators of insulin promoter-driven GFP, primary screen, imaging, TRM-6 cells (human fetal islet line), eGFP reporter, cell count; actives 0.81% (n = 130,000); activation, % at 2 µM; plate-scaled: unstimulated 0, stimulated control 100;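 active means activation at 2 µM above a set limit, confirmed on inspection of the cell images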;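 further: share of cells whose green reporter signal exceeds an intensity cutoff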
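Test system: TRM-6 insulin promoter–eGFP reporter cells / Quantity: 1,000 cells per well / Reagent: tamoxifen inducer, 0.75 µM, in seeding medium / Compound dosing: 2 µM final, single concentration / Schedule: overnight tamoxifen, then two-day compound incubation at 37 °C / Measured by: automated fluorescence imaging of paraformaldehyde-fixed, Hoechst-counterstained cells, green channel / Read-out: percent activation from GFP-positive cell fraction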
* marks the source's active call; other numbers are inactive results.

SMILES	Insulin prom act
COc1ccc(NC(=O)C(NC(=O)CC2NC(=O)NC2=O)c2ccccc2)cc1 (configuration not stated)	0
CCNc1nc(N)nc(-c2cc(Cl)ccc2O)n1	-62
COc1ccc(NC(=O)CC2C(=O)N(C)C(=S)N2CCc2ccccc2)cc1 (configuration not stated)	-7
CC1CCCC(NC(=O)Nc2cccs2)C1C (configuration not stated)	9
CCOC(=O)c1c(NC(=O)c2cc(-c3ccc(O)cc3)on2)sc(C(C)=O)c1C	0
CCCCn1c(/N=C/c2ccc3c(c2)OCO3)nc2ccccc21	81*
CC(C)CNC(=O)CSc1nc2nn(-c3ccccc3)c(=O)c-2c2n1CCCCC2	467*
CC(Nc1[nH]c(=O)n(C)c(=O)c1N=O)c1ccccc1 (configuration not stated)	0
COC(=O)c1cn(NC(=O)c2ccc([N+](=O)[O-])c(C)c2)c(=O)c2ccccc12	320*
COc1ccc(/C=N/OC(=O)Nc2ccccc2OC)cc1	-8
Nc1nnc(Cc2ccc(Cl)cc2Cl)s1	97*
NS(=O)(=O)c1ccc(NC(=O)C2COc3ccccc3O2)cc1 (configuration not stated)	4
C=CCc1ccc(OCCCCN2CC(C)CC(C)C2)c(OC)c1 (configuration not stated)	-8
CCOC(=O)Cc1csc(NC(=O)CSc2nnc3ccccn23)n1	9
Cn1c(Cn2c(=O)sc3ccccc32)nnc1SCC(=O)Nc1ccccc1	12
CCN(CC)S(=O)(=O)c1cccc(C(=O)N2CC(O)CC2C(=O)O)c1 (configuration not stated)	443*
CCOC(=O)Cc1ccc2sc(-c3ccccc3)nc2c1	9
CCOc1cc2[nH]c(=O)n(CC3CCC(C(=O)NCCCOC)CC3)c(=O)c2cc1OCC (configuration not stated)	171*
O=C(c1ccccc1)c1ccc(OCC(O)CN2CCOCC2)cc1 (configuration not stated)	233
CSc1nsc(NC(=O)Cc2ccccc2)n1	103*
O=C(CC1CCCCC1)N1CCCC(c2nc(-c3ccc(S(=O)(=O)N4CCCC4)cc3)no2)C1 (configuration not stated)	9
O=C(N1CCOCC1)C1(c2ccccc2)CCCCC1	0
Cc1ccc(CNc2ccc3c(c2)OCO3)cc1	440*
FC(F)(F)c1cc(-c2ccccc2)nc(N2CCOCC2)n1	-3
CC(C)CC(=O)NNC(=O)C(C)C	-9
SMILES	Insulin prom act
CCOC(=O)Cn1ncc(-c2ccccc2)c1N	-7
CCC(=O)Nc1nc(C)nc(C)c1C(C)=O	6
C=CCn1c(NCc2ccc(N(C)C)cc2)nc2ccccc21	0
Cc1cc(NC(=O)c2ccccc2NS(=O)(=O)c2c(C)c(C)cc(C)c2C)no1	4
Cc1nn(-c2cc(N3CCOCC3)ccc2N)c(=O)c2ccccc12	6
Cc1ccnc2ccc(SC(F)(F)F)cc12	417*
CCCSc1nnc(Cn2c(=O)sc3ccccc32)n1C	-25
Clc1ccccc1-c1nnc(-c2cccs2)o1	0
CC(C)=CC(=O)OCC(=O)NC1CCCc2ccccc21 (configuration not stated)	-5
COc1ccc(Nc2nc(C)cc(=O)[nH]2)cc1	0
CS(=O)(=O)N(CC(=O)NCc1ccco1)c1ccccc1Cl	-7
CCOc1ccc(C(=O)CSCC(=O)O)cc1	6
COc1ccc(-c2cc(C(F)(F)F)nc(SCC(=O)NCc3cccs3)n2)cc1OC	-6
Cc1oc(/N=C/c2ccc(O)cc2O)c(C#N)c1C	0
Cc1cc(N2C(=O)CC(C(C)c3ccccc3)C2=O)no1 (configuration not stated)	3
O=C(Nc1nc(SCc2ccc(F)cc2)ns1)c1ccco1	94
COc1ccc(N2CCN(C(=O)C34CCC(C)(C(=O)C3)C4(C)C)CC2)cc1 (configuration not stated)	-6
c1ccc2c(CSCCc3ccncc3)cccc2c1	-5
Cc1cc(N2CCCC2)ccc1/C=N/n1cnnc1	0
COc1ccccc1N1CCN(C(=O)c2ccc(S(=O)(=O)N3CCCCCC3)cc2)CC1	162
Cc1c(C)c(C)c(S(=O)(=O)N2CCNCC2)c(C)c1C	7
Cc1cccc(-c2nnc(SCC(=O)Nc3ncccn3)n2C)c1	-9
Cc1cc(-c2ccccc2)nc(Cl)c1C#N	0
Cc1csc(SCC(=O)c2c(N)n(C)c(=O)n(C)c2=O)n1	-9
CC1CCN(Cc2c(O)ccc3c2O/C(=C\c2ccco2)C3=O)CC1	486*
SMILES	Insulin prom act
COC(=O)CN1C(=S)N(Cc2ccccc2)C(=O)C1CC(=O)Nc1ccc(OC)cc1 (configuration not stated)	-80
O=C(NCCc1cccs1)C1CC(c2ccc([N+](=O)[O-])cc2)=NO1 (configuration not stated)	-4
CCOC(=O)c1c(C)nc2cc(C)cc(C)n12	0
O=[N+]([O-])c1ccc(N2N=C(c3ccco3)CC2c2ccccc2)cc1 (configuration not stated)	106
CCCN1CNc2c(c(=O)[nH]c(=S)n2CCc2ccccc2)C1	0
CC(C)(C)NC(=O)c1ccc2c(c1)N(CC(=O)N1CCN(c3ccccc3F)CC1)C(=O)C(C)(C)O2	0
C=CCSc1nc(NC)c2sccc2n1	-80
CN(C)/C=C(\C#N)C(=O)N/N=C/c1ccccc1	0
CC(CC(=O)Nc1nc2ccccc2[nH]1)c1ccccc1 (configuration not stated)	0
COCC(C)NC(=O)c1cccc(Cl)c1 (configuration not stated)	0
O=C(NCCc1nnc2ccc(NCc3ccc(F)cc3)nn12)c1ccccc1	-6
CC(=O)N1CCN(c2ncnc3sc(-c4ccccc4)cc23)CC1	4
CSc1ccc(NC(=O)N2CC=C(n3c(=O)[nH]c4ccccc43)CC2)cc1	-64
S=c1[nH]nc(COc2ccc3ccccc3c2)o1	107
Fc1ccc(CSc2nncn2NCc2ccccc2)cc1	428*
CCCC(=O)C1=C(O)C(C(=O)OC)C(C)(C)CC1=Nc1cccc2ccccc12 (configuration not stated)	106
CCOC(=O)C1CCCN(c2cc(=O)n(C3CCCCC3)c(=O)[nH]2)C1 (configuration not stated)	124*
C=CCn1c(N)cc(=O)nc1SCC(=O)N1CCN(c2ccc(F)cc2)CC1	0
Cn1nc(-c2ccccc2)c(CO)c1Oc1ccc(F)cc1	109
O=S(NC1CCCCC1)C12CC3CC(CC(C3)C1)C2 (configuration not stated)	0
Cc1ccc(-n2nc3c(N4CCN(c5ccccc5)CC4)nnc(C)c3c2C)cc1	-81
CCOC(=O)c1ccccc1NC(=O)CN(c1ccc(OCC)cc1)S(C)(=O)=O	387*
COc1cnn(-c2ccc(C)cc2)c(=O)c1Cl	146
O=C(CCc1nc2ccccc2[nH]c1=O)OCC(=O)c1cccc2ccccc12	83*
CC1CCC(C(C)C)C(OC(=O)CSc2nnc(N)s2)C1 (configuration not stated)	6
CCCCC(=O)Nc1ccc(NC(=S)NC(=O)c2cccs2)cc1OC	6

From PubChem BioAssay
